In ChEMBL document CHEMBL3862036, “Biphenyl Pyridazinone Derivatives as Inhaled PDE4 Inhibitors: Structural Biology and Structure-Activity Relationships” (J Med Chem, 2016):

Legend:
[1] = target: T1, Adenosine receptor A2b (Homo sapiens, UniProt P29275); assay: Antagonist activity at adenosine A2b receptor (unknown origin)
T1 sequence (P29275 whole entry): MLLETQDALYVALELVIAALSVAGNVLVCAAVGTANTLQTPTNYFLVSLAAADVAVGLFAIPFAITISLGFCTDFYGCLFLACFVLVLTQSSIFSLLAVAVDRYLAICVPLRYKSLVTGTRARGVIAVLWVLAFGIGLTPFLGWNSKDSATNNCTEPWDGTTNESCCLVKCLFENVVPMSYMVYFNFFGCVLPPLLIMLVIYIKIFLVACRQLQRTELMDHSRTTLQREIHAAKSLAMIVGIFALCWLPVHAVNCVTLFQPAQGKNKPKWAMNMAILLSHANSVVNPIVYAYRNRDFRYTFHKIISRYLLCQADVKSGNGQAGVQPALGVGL

[2] = target: T2, Adenosine receptor A1 (Homo sapiens, UniProt P30542); assay: Antagonist activity at adenosine A1 receptor (unknown origin)
T2 sequence (P30542 whole entry): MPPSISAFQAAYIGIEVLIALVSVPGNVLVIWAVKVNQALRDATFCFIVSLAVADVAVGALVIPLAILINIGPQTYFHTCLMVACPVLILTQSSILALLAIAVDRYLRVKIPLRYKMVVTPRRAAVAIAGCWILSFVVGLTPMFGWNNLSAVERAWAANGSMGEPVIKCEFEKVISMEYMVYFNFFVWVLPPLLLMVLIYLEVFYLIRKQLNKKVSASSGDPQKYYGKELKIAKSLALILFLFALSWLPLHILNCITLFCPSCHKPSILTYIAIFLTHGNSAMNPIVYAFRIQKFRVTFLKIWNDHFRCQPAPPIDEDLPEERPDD

[3] = test system: Rattus norvegicus; assay: Anti-inflammatory activity in Sprague-Dawley rat assessed as inhibition of LPS-induced neutrophilia at 10 to 1000 ug/kg, it administered as suspension with Penn-Century micro-sprayer aerosolizer dosed 1 hrs before LPS challenge and measured 5 hrs post dose; type: functional; conditions: inhaled or nasal
Summary of the method: (§1)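 Suspensions in PBS/0.2% Tween 80 were homogenized, with lower doses made by 1:10 dilutions. 0.2 mL was given intratracheally by MicroSprayer to isoflurane-anesthetized fasted male Sprague-Dawley rats (230–280 g). At 1 or 18 h, rats received nebulized LPS (30 mL of a 1:100 PBS dilution of 100 mg/10 mL stock) over 40 min. Four hours later, BAL neutrophils were counted by flow cytometry.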

[4] = test system: Rattus norvegicus; assay: Anti-inflammatory activity in Sprague-Dawley rat assessed as inhibition of LPS-induced neutrophilia at 1000 ug/kg, it administered as suspension with Penn-Century micro-sprayer aerosolizer dosed 1 hrs before LPS challenge and measured 5 hrs post dose; type: functional; conditions: inhaled or nasal; summary of the method: as §1
[5] = Drug metabolism in human liver S9 fraction assessed as glucuronidation in presence of PAPS and UDPGA incubated for 20 mins; type: ADME, subcellular; conditions: read-out: Drug metabolism
[6] = target: Adenosine receptor A2a (Homo sapiens, UniProt P29274); assay: Antagonist activity at adenosine A2a receptor (unknown origin)
Adenosine receptor A2a, sequence (P29274 whole entry): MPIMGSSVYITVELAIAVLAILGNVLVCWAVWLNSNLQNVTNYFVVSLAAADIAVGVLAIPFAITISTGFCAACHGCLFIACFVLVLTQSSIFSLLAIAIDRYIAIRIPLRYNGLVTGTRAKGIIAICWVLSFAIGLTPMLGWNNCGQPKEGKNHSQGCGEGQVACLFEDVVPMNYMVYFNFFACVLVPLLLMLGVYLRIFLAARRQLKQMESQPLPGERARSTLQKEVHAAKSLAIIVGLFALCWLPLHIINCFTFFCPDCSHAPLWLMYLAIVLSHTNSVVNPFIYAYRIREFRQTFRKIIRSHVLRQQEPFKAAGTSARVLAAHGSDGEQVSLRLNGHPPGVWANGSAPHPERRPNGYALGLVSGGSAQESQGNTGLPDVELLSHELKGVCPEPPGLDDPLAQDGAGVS

[7] = test system: Rattus norvegicus; assay: Anti-inflammatory activity in Sprague-Dawley rat assessed as inhibition of LPS-induced neutrophilia at 1000 ug/kg, it administered as suspension with Penn-Century micro-sprayer aerosolizer dosed 18 hrs before LPS challenge and measured 22 hrs post dose; type: functional; conditions: inhaled or nasal; summary of the method: as §1
[8] = Inhibition of PDE4 in human whole blood assessed as reduction in LPS-induced TNFalpha production incubated for 24 hrs by ELISA; type: tissue-based
Summary of the method: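 Human whole blood was preincubated with LPS (final 1 μg/mL) for 10 min at 37 °C with rocking. 200 μL was added to wells holding increasing inhibitor concentrations in 100% DMSO. Plates were incubated 24 h at 37 °C under agitation, then placed on ice, diluted with PBS and centrifuged at 800g, 4 °C, for 15 min before TNF-α measurement.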

[9] = Inhibition of PDE4 in PBMC (unknown origin) assessed as reduction in LPS-induced TNFalpha production incubated for 24 hrs by ELISA; conditions: Homo sapiens
[10] = test system: Rattus norvegicus; assay: Anti-inflammatory activity in Sprague-Dawley rat assessed as inhibition of LPS-induced neutrophilia at 25 ug/kg, it administered as suspension with Penn-Century micro-sprayer aerosolizer dosed 1 hrs before LPS challenge and measured 5 hrs post dose; type: functional; conditions: inhaled or nasal; summary of the method: as §1
[11] = test system: Rattus norvegicus; assay: Anti-inflammatory activity in Sprague-Dawley rat assessed as inhibition of LPS-induced neutrophilia at 100 ug/kg, it administered as suspension with Penn-Century micro-sprayer aerosolizer dosed 1 hrs before LPS challenge and measured 5 hrs post dose; type: functional; conditions: inhaled or nasal; summary of the method: as §1
[12] = test system: Rattus norvegicus; assay: Anti-inflammatory activity in Sprague-Dawley rat assessed as inhibition of LPS-induced neutrophilia at 100 ug/kg, it administered as suspension with Penn-Century micro-sprayer aerosolizer dosed 18 hrs before LPS challenge and measured 22 hrs post dose; type: functional; conditions: inhaled or nasal; summary of the method: as §1
[13] = test system: Rattus norvegicus; assay: Anti-inflammatory activity in Sprague-Dawley rat assessed as inhibition of LPS-induced neutrophilia at 300 ug/kg, it administered as suspension with Penn-Century micro-sprayer aerosolizer dosed 18 hrs before LPS challenge and measured 22 hrs post dose; type: functional; conditions: inhaled or nasal; summary of the method: as §1

SMILES	IC50 [1]	IC50 [2]	IC50 [6]	IC50 [8]	IC50 [9]	also measured
CCn1nc(-c2cccc(-c3cccc(CC(=O)NCCCCCCCN(C)CCO)c3)c2)cc(NC(=O)Nc2c(Cl)cncc2Cl)c1=O	459 nM	28 nM	59 nM	525 nM	4.9 nM	
CCn1nc(-c2cccc(Br)c2)cc(NC(=O)Nc2c(Cl)cncc2Cl)c1=O					3.7 nM	
CCn1nc(-c2cccc(-c3cc(OCC4CC4)cc(C(=O)NCCN4CCCCC4)c3)c2)cc(NC(=O)Nc2c(Cl)cncc2Cl)c1=O	> 1000 nM	81 nM	> 1000 nM		0.88 nM	inhibition in vivo at 0.025 mg/kg [10]: 60%
CCn1nc(-c2cccc(-c3cccc(C(=O)NCCC4CCCN4C)c3)c2)cc(NC(=O)Nc2c(Cl)cncc2Cl)c1=O (stereo unspecified)		2 nM	5 nM	70 nM	0.19 nM	inhibition in vivo at 0.1 mg/kg [11]: 70%; inhibition in vivo at 0.1 mg/kg [12]: 57%
CCn1nc(-c2cccc(-c3cc(C(=O)NCCO)cc(C(=O)NCCN4CCCCC4)c3)c2)cc(NC(=O)Nc2c(Cl)cncc2Cl)c1=O	> 268 nM	> 1000 nM	> 1000 nM		0.31 nM	inhibition in vivo at 0.025 mg/kg [10]: 33%
CCn1nc(-c2cccc(-c3cc(C(=O)NCCN4CCCCC4)cc(C(=O)NC4CC4)c3)c2)cc(NC(=O)Nc2c(Cl)cncc2Cl)c1=O	95 nM	> 1000 nM	> 1000 nM		0.35 nM	inhibition in vivo at 0.025 mg/kg [10]: 25%
CCn1nc(-c2cccc(-c3cc(C(=O)NCC[C@H]4CCCN4C)cc(C(=O)NC4CC4)c3)c2)cc(NC(=O)Nc2c(Cl)cncc2Cl)c1=O	146 nM	399 nM	> 1000 nM		0.3 nM	inhibition in vivo at 0.1 mg/kg [12]: 37%; inhibition in vivo at 0.025 mg/kg [10]: 42%
CCOc1cc(C(=O)NC2CC2)cc(-c2cccc(-c3cc(NC(=O)Nc4c(Cl)cncc4Cl)c(=O)n(CC)n3)c2)c1	> 1000 nM	59 nM	> 1000 nM		0.24 nM	inhibition in vivo at 0.025 mg/kg [10]: 26%
CCn1nc(-c2cccc(-c3cc(C(=O)NCCN4CCOCC4)cc(C(=O)NC4CC4)c3)c2)cc(NC(=O)Nc2c(Cl)cncc2Cl)c1=O	> 1000 nM	> 1000 nM	> 1000 nM			inhibition in vivo at 0.1 mg/kg [12]: 29%; inhibition in vivo at 0.025 mg/kg [10]: 55%
CCn1nc(-c2cccc(-c3cccc(C(=O)NCCCCCCCN(C)CCO)c3)c2)cc(NC(=O)Nc2c(Cl)cncc2Cl)c1=O	206 nM	13 nM	41 nM	57 nM	0.24 nM	inhibition in vivo at 0.1 mg/kg [11]: 79%; inhibition in vivo at 1 mg/kg [7]: 27%
CCn1nc(-c2cccc(-c3cc(C(=O)NC4CC4)cc(C(=O)NC4CC4)c3)c2)cc(NC(=O)Nc2c(Cl)cncc2Cl)c1=O	> 1000 nM	324 nM	> 1000 nM		0.4 nM	inhibition in vivo at 0.025 mg/kg [10]: 54%; inhibition in vivo at 0.3 mg/kg [13]: 27%
CCn1nc(-c2ccccc2)c(C(C)=O)c(Nc2ccc(C(=O)O)cc2)c1=O					21 nM	

Further lines, with some results ahead:

IC50 [1]	IC50 [2]	IC50 [6]	IC50 [8]	IC50 [9]	SMILES	also measured
> 1000 nM	184 nM	> 1000 nM	257 nM	0.68 nM	CCn1nc(-c2cccc(-c3ccc(CC(=O)O)cc3)c2)cc(NC(=O)Nc2c(Cl)cncc2Cl)c1=O	ED50 [3]: 0.149 mg/kg; inhibition in vivo at 1 mg/kg [4]: 80%; metabolised at 20 min [5]: 32%; inhibition in vivo at 1 mg/kg [7]: 10%
				26.3 nM	CCn1nc(-c2cccc(-c3ccc(F)c(C(=O)O)c3)c2)cc(NC(=O)Nc2c(Cl)cncc2Cl)c1=O	
				10.3 nM	CCn1nc(-c2cccc(-c3ccccc3C(=O)O)c2)cc(NC(=O)Nc2c(Cl)cncc2Cl)c1=O	
			120 nM	0.2 nM	CCn1nc(-c2cccc(-c3ccc(C(N)=O)cc3)c2)cc(NC(=O)Nc2c(Cl)cncc2Cl)c1=O	
				6.6 nM	CCn1nc(-c2cccc(-c3cc(C(=O)O)ccc3F)c2)cc(NC(=O)Nc2c(Cl)cncc2Cl)c1=O	
				11.6 nM	CCn1nc(-c2cccc(-c3cncc(C(=O)O)c3)c2)cc(NC(=O)Nc2c(Cl)cncc2Cl)c1=O	metabolised at 20 min [5]: 35%
263 nM	5 nM	434 nM	190 nM	0.54 nM	CCn1nc(-c2cccc(-c3cccc(CC(=O)O)c3)c2)cc(NC(=O)Nc2c(Cl)cncc2Cl)c1=O	inhibition in vivo at 1 mg/kg [4]: 66%; metabolised at 20 min [5]: 56%; inhibition in vivo at 1 mg/kg [7]: 16%
			100 nM	1.1 nM	CCn1nc(-c2cccc(-c3ccc(O)nc3)c2)cc(NC(=O)Nc2c(Cl)cncc2Cl)c1=O	
			75 nM	1.4 nM	CCn1nc(-c2cccc(-c3ccccc3O)c2)cc(NC(=O)Nc2c(Cl)cncc2Cl)c1=O	metabolised at 20 min [5]: 1.7%
222 nM	17 nM	270 nM		2.17 nM	CCn1nc(-c2cccc(-c3cccc(C(=O)O)c3)c2)cc(NC(=O)Nc2c(Cl)cncc2Cl)c1=O	metabolised at 20 min [5]: 9%
				0.8 nM	CCn1nc(-c2cccc(-c3cccc(O)c3F)c2)cc(NC(=O)Nc2c(Cl)cncc2Cl)c1=O	
			154 nM	2.9 nM	CCn1nc(-c2cccc(-c3ccc(O)cc3F)c2)cc(NC(=O)Nc2c(Cl)cncc2Cl)c1=O	metabolised at 20 min [5]: 27%
			202 nM	1.3 nM	CCn1nc(-c2cccc(-c3ccc(F)cc3O)c2)cc(NC(=O)Nc2c(Cl)cncc2Cl)c1=O	
> 1000 nM	634 nM	> 1000 nM		0.19 nM	CCn1nc(-c2cccc(-c3cc(C#N)cc(C(=O)NC4CC4)c3)c2)cc(NC(=O)Nc2c(Cl)cncc2Cl)c1=O	
